Screens (PubChem)
Only some compounds are listed: those with a hit (about 2.9% of all), similar ones and a draw of the others.
UBC13 polyUb = blocks human UBC13 polyubiquitin chain formation; inhibition, % at 20 µM; actives 0.47% (n = 330,000); TR-FRET; P61088; in the data active = inhibition above about 45%, passing the limit was not always enough
PfM18AAP inh-1 = blocks P. falciparum M18 aspartyl aminopeptidase | actives 1.2% (n = 290,000) | recombinant PfM18AAP, H-Glu-NHMec fluorogenic cleavage | inhibition, % at 7.35 µM;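 active = inhibition above the campaign mean inhibition over all tested compounds plus 3 SD, cut at about 28% in these data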
ZTA counter = counter-screen for EBNA-1 inhibitors: inhibitors of Epstein-Barr virus ZTA; inhibition, % at 11 µM; ZTA-DNA binding, fluorescence polarization; actives 0.15% (n = 320,000); P03206; in the data active = inhibition above about 33%
Target sequence (P03206 whole entry, looked up): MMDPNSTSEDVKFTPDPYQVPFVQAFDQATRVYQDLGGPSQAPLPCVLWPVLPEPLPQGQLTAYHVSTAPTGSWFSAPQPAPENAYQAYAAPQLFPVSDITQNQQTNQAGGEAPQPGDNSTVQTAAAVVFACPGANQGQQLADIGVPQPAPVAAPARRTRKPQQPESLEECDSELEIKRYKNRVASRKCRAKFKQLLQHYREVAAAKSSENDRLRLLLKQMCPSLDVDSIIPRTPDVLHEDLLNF
PfG6PD inh = PfG6PD (Plasmodium falciparum) enzyme inhibition | actives 0.78% (n = 350,000) | inhibition, % at 20 µM | PfGluPho enzyme, NADPH resazurin-diaphorase fluorescence;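 active = inhibition reaching at least a set limit at 20 µM in the primary screen, cut at about 59% in these data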
Apaf-1 inh = human Apaf-1 inhibition. O14727. reconstituted apoptosome caspase-3 activity, DEVD-Rh110 fluorescence. inhibition, % at 20 µM. actives 0.71% (n = 330,000). AID 489030; active = inhibition of at least 40% at 20 µM
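detection = Rh110 fluorescence intensity | test system = biochemical Apaf-1 apoptosome reconstitution | also added = cytochrome c and DEVD-Rh110 substrate | schedule = 30 min plus 50 min, RT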
EBNA-1 inhibitor = blocks EBNA-1 binding to DNA | EBNA-1 DNA binding, fluorescence polarization | inhibition, % at 14.8 µM | actives 0.34% (n = 300,000) | AID 1950; in the data active = inhibition above about 28%
PfM18AAP inh-2 = PfM18AAP inhibition, confirmation; actives 28% (n = 2,400); inhibition, % at 7.35 µM; AID 2170; shares compounds with PfM18AAP inh-1; recombinant PfM18AAP, H-Glu-NHMec fluorogenic cleavage;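 active = mean inhibition over replicate wells above the hit cutoff set for the earlier primary screen, cut at about 29% in these data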
CTSL1 counter = counter-screen for PFM18AAP inhibitors: confirmation of human cathepsin L inhibitors; 2,400 tested, under 10 active; inhibition, % at 5.96 µM; AID 2178; shares compounds with PfM18AAP inh-1; purified cathepsin L1, Z-Leu-Arg-MCA fluorescence;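 active = average inhibition across replicates above the hit cutoff set in the earlier primary screen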
Target sequence (P07711 whole entry, looked up): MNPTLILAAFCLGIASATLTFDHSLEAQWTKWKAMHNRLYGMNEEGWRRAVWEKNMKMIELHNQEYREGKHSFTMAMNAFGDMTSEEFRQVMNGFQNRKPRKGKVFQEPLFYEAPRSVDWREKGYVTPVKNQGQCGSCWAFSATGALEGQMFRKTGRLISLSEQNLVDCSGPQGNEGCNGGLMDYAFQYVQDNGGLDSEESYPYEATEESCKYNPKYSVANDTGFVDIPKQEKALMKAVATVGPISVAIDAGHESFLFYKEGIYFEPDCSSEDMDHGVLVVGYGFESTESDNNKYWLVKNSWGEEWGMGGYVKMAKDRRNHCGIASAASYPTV
Hits are given with their value; – = inactive; · = no result shown.

SMILES	UBC13 polyUb	PfM18AAP inh-1	ZTA counter	PfG6PD inh	Apaf-1 inh	EBNA-1 inhibitor	PfM18AAP inh-2	CTSL1 counter
O=C(NCCC1CCCC1)c1cccs1	–	52.7	–	–	–	–	–	–
O=c1cc(-c2c(O)c3ccccc3n(Cc3ccccc3)c2=O)[nH][nH]1	–	–	–	–	–	–	·	·
Fc1ccc(-c2nc3n(n2)Cc2ccccc2-3)cc1	–	–	–	–	–	–	·	·
COc1ccccc1C(=O)NCCC(=O)N1CC=C(c2ccccc2)CC1	–	·	–	–	–	–	·	·
O=C(NC(=S)Nn1cnnc1)c1ccccc1Br	–	79.3	–	–	–	–	78.2	–
COc1ccccc1Cc1nnc(NC(=O)C2CCN(C(=O)c3ccco3)CC2)s1	–	42	–	–	–	–	–	–
CCN(CCCNC(=O)C1CCC(=O)N1Cc1ccccc1Cl)c1cccc(C)c1 (stereo unspecified)	–	36.8	–	–	–	–	–	–
O=C(Cc1ccc(NC(=O)C2CCCN(C(=O)C3CCC3)C2)cc1)Nc1ccc(C(=O)N2CCOCC2)cc1 (stereo unspecified)	·	·	·	–	·	·	·	·
Cn1c(N/N=C/c2cc3ccccc3nc2Cl)nc2ccccc21	–	–	–	–	–	–	·	·
O=C(NCCSc1ncc(-c2ccc(F)cc2)[nH]1)c1ccc2c(c1)OCO2	–	·	–	–	–	–	·	·
CCOC(=O)c1[nH]c2ccccc2c1N=CN(C)C	–	–	–	–	–	–	·	·
COc1ccc(NC(=S)NNc2ccc(S(=O)(=O)Nc3ccccc3C(=O)O)cc2[N+](=O)[O-])cc1	–	64	–	–	–	–	42	–
CCN1CCc2c(sc(NC(=S)NC(=O)c3ccccc3)c2C#N)C1	–	38	–	–	–	–	–	–
COc1cccc(OC)c1OCc1cc(C2C3CCCC=C3C(C#N)=C(N)C2(C#N)C#N)c(C)cc1C (stereo unspecified)	–	36	–	–	–	–	–	–
CCN(CCCNC(=O)CN1C(=O)COc2ccccc21)c1cccc(C)c1	–	49.2	–	–	–	–	–	–
Cc1cccnc1Nc1nc(-c2ccc(O)cc2)cs1	–	34	–	–	–	–	30	–
COc1ccc([N+](=O)[O-])cc1NC(=O)CSCc1ccc(Br)cc1	–	–	–	–	–	–	·	·
Cc1ccc(CNC(=O)CSc2nc3[nH]ncc3c(=O)[nH]2)cc1	–	–	–	–	–	–	·	·
CC(=O)Nc1ccc(S(=O)(=O)C(C#N)c2nc3ccccc3nc2NCCCO)cc1 (stereo unspecified)	–	–	–	–	–	–	·	·
CN(C)c1ccc(C(=O)NNC(=O)Nc2ccccc2)cc1	–	55.1	–	–	–	–	30.6	–
Nc1ccc(C23CC4CC(CC(CO)(C4)C2)C3)cc1	–	–	–	–	–	–	·	·
CC1=CC(C)(C)N(C(=O)CSc2ncn[nH]2)c2ccccc21	–	54.4	–	–	–	–	–	–
CC(C)CN(C(=O)CN(C)CC(=O)Nc1ccc(Cl)c(C(F)(F)F)c1)c1c(N)n(CC(C)C)c(=O)[nH]c1=O	–	·	·	–	–	·	·	·
C/C(=N\Nc1nc(N)cc(Cl)n1)c1cccc([N+](=O)[O-])c1	–	34.1	–	–	–	–	–	–
COc1cc(OC)cc(C(=O)NNC(=O)c2nn(C)c(=O)c3ccccc23)c1	–	·	·	–	–	·	·	·
SMILES	UBC13 polyUb	PfM18AAP inh-1	ZTA counter	PfG6PD inh	Apaf-1 inh	EBNA-1 inhibitor	PfM18AAP inh-2	CTSL1 counter
S=C(N/N=C/c1ccccc1)N1CCOCC1	–	34.3	–	–	–	–	–	34.7
CC(=O)n1cc(Nc2ccc([N+](=O)[O-])cc2)c2ccccc21	–	–	–	–	–	–	·	·
CC(C)c1ccc(O)c(NC(=O)c2cncc(Br)c2)c1	–	–	–	–	–	–	·	·
CC[n+]1c(C)sc2cc(OC)ccc21	–	36.6	–	–	–	–	–	–
CC(C)=NOc1nc(N(C)C)nc(N(C)C)n1	–	–	–	–	–	–	·	·
COCc1ccc(C(=O)Nc2cccc(S(=O)(=O)N(C)c3ccccc3)c2)cc1	–	·	·	–	–	·	·	·
CC1CCCC(N2CCN(C(=O)c3ccccc3F)CC2)C1 (stereo unspecified)	–	–	–	–	–	–	·	·
O=C1c2ccccc2CC1Sc1nnc(-c2ccncc2)o1 (stereo unspecified)	–	46.1	–	–	–	–	–	–
CCn1c(=O)n(CC)c2cc(N3CCCC3)c(NC(=O)c3c(F)cccc3F)cc21	–	35.2	–	–	–	–	–	–
CCN1CCc2c(sc(NC(=O)c3ccc(S(=O)(=O)N(CC)c4ccccc4)cc3)c2C(N)=O)C1	–	36	–	–	–	–	–	–
On1nnc2ccc3ccccc3c21	–	–	–	–	–	–	·	·
Nn1c(Cc2cccc3ccccc23)n[nH]c1=S	–	32.3	–	–	–	–	–	–
CCN(CCCNC(=O)c1ccc(N2CCCC2=O)cc1)c1cccc(C)c1	–	41.0	–	–	–	–	–	–
NC(=O)N/N=C/c1coc2ccc(O)cc2c1=O	–	66.0	–	–	–	–	56.6	–
CC(C)(C)S(=O)(=O)c1ccc(S(=O)(=O)C(C)(C)C)s1	–	–	–	·	–	–	·	·
COc1ccc(-c2cccc(-c3cc(=O)oc4cc(OC)cc(OC)c34)c2)cc1	·	·	·	–	–	·	·	·
CCn1c(=O)n(CC)c2cc(N3CCCC3)c(NC(=O)c3cccc(OC)c3)cc21	–	–	–	–	–	–	·	·
CC(C)Cn1c2ccccc2c2cc(C(=O)O)ccc21	–	55	–	–	–	–	–	–
N#Cc1cc2ccccc2n2nnnc12	–	–	–	–	–	–	·	·
Cc1ccc(Cc2c(-c3ccccc3)nc3cc(C)ccn23)cc1	·	·	·	–	·	·	·	·
O=C(NNC(=O)c1cc(O)c(O)c(O)c1)NC1CCCCC1	–	46.5	–	–	–	–	–	–
Cc1ccc(Cl)cc1NC(=O)Nn1cnnc1	–	76	–	–	–	–	61	–
CCCCNC(=O)CNC(=O)c1nn(-c2ccc(OC)cc2OC)c(=O)c2ccccc12	–	–	–	–	–	–	·	·
C=CCn1c(-c2ccc(OC)c(OC)c2)n[nH]c1=S	–	36	–	–	–	–	–	–
O=c1c(OC2OC(CO)C(O)C(O)C2O)c(-c2ccc(O)c(O)c2)oc2cc(O)cc(O)c12 (stereo unspecified)	–	61.8	–	–	–	–	45.9	–
CCCSc1ncc(Cl)c(C(=O)Nc2ccc(S(=O)(=O)N3CC(C)OC(C)C3)cc2)n1 (stereo unspecified)	–	–	–	–	–	–	·	·
O=[N+]([O-])c1c(NCCO)cc(N2CCC3(CC2)OCCO3)c2nonc12	–	–	–	–	–	–	·	·
